Measurements reported in ChEMBL document CHEMBL1155063 (Bioorg Med Chem, 2008).

Tests used:
[1] = Cytotoxicity against human H1299 cells at 100 uM after 48 hrs by MTT assay realtive to control; format: functional; conditions: NCI-H1299, 48 h
Method in brief: (§1)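 H1299 non-small-cell lung cells were kept in RPMI 1640 with 10% FBS and penicillin/streptomycin at 37 °C under 5% CO2. About 2 × 10^3 cells per well were pre-incubated for 24 h. Compound was added from freshly made DMSO solution diluted in complete medium and left for 48 h. MTT was then added for 4 h at 37 °C, followed by 20% SDS/50% DMF lysis buffer for 16 h at 37 °C, and absorbance read at 550 nm.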

[2] = target: T1, Telomerase reverse transcriptase (Homo sapiens, UniProt O14746); assay: Effect on human TERT expressed in BJ1 cells at 100 uM after 24 hrs by SEAP assay relative to control; conditions: BJ
[3] = Cell viability of human H1299 cells at 1 uM after 48 hrs by MTT assay relative to control; conditions: NCI-H1299, 48 h
[4] = target: T1, Telomerase reverse transcriptase; assay: Effect on human TERT expressed in H1299 cells at 10 uM after 24 hrs by SEAP assay relative to control
[5] = target: T1, Telomerase reverse transcriptase; assay: Effect on human TERT expressed in BJ1 cells at 10 uM after 24 hrs by SEAP assay relative to control; conditions: BJ
[6] = target: T1, Telomerase reverse transcriptase; assay: Effect on human TERT expressed in H1299 cells at 100 uM after 24 hrs by SEAP assay relative to control
[7] = Cytotoxicity against human H1299 cells at 10 uM after 48 hrs by MTT assay realtive to control; format: functional; conditions: NCI-H1299, 48 h; method in brief: as §1
[8] = Cytotoxicity against human TERT immortalized BJ1 cells at 1 uM after 48 hrs by MTT assay relative to control; format: cell-based, BJ
Method in brief: (§2)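 hTERT-immortalized BJ1 fibroblasts were grown in DMEM with 10% FCS, 1 mM pyruvate and 4 mM […]. Cells (about 2 × 10^3 per well) were seeded and held 24 h at 37 °C. Compounds were freshly dissolved in DMSO, diluted into medium and left on the cells 48 h. MTT was added for 4 h, then SDS/DMF lysis buffer for 16 h. Absorbance was read at 550 nm and expressed relative to untreated cells (100%).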

[9] = Cytotoxicity against human TERT immortalized BJ1 cells at 100 uM after 48 hrs by MTT assay relative to control; format: cell-based, BJ; method in brief: as §2
[10] = target: T1, Telomerase reverse transcriptase; assay: Effect on human TERT expressed in H1299 cells at 1 uM after 24 hrs by SEAP assay relative to control
[11] = Cytotoxicity against human TERT immortalized BJ1 cells at 10 uM after 48 hrs by MTT assay relative to control; format: cell-based, BJ; method in brief: as §2
[12] = target: T1, Telomerase reverse transcriptase; assay: Effect on human TERT expressed in BJ1 cells at 1 uM after 24 hrs by SEAP assay realtive to control; conditions: BJ

T1 sequence (O14746 whole entry): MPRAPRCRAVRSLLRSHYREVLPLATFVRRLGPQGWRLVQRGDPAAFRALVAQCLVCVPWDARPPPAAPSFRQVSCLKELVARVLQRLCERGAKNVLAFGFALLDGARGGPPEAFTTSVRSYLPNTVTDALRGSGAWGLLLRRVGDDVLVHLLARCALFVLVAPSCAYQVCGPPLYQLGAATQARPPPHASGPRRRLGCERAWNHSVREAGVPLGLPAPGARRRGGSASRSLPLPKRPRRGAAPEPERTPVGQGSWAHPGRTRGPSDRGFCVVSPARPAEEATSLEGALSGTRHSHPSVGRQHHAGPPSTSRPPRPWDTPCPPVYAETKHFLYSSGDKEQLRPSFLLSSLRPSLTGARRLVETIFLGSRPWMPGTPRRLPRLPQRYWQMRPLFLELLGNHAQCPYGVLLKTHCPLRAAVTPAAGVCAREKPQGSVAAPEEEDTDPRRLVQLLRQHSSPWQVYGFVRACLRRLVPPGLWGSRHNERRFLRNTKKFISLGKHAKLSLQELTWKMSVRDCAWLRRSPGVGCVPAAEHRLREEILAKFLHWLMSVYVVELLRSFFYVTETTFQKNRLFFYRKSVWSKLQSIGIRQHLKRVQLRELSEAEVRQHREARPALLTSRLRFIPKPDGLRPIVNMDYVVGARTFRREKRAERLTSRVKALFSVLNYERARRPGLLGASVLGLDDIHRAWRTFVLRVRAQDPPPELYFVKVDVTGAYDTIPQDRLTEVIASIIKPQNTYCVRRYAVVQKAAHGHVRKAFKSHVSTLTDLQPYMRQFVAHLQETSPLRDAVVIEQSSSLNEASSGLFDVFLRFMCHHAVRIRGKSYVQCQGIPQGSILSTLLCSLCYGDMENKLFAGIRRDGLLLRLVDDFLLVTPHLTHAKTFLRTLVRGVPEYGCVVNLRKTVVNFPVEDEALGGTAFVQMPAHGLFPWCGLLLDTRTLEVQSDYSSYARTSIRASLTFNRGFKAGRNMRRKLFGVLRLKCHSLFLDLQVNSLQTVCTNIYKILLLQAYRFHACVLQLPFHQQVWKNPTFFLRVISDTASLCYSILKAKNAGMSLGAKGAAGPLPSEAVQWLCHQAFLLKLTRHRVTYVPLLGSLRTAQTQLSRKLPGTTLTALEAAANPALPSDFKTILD

| residual activity [2] | residual activity [4] | residual activity [5] | residual activity [6] | residual activity [10] | residual activity [12] | SMILES | viability at 100 µM [1] | cell viability at 1 µM [3] | viability at 10 µM [7] | viability at 48 h, 1 µM [8] | viability at 48 h, 100 µM [9] | viability at 48 h, 10 µM [11] |
| --- | --- | --- | --- | --- | --- | --- | --- | --- | --- | --- | --- | --- |
| – | 52% | 138% | 21% | 75% | – | CN1CCN(CCC(=O)Nc2ccc3c(c2)C(=O)c2cc(NC(=O)CCN4CCN(C)CC4)ccc2C3=O)CC1 | 39% | 95% | 80% | 95% | 61% | 80% |
| 97% | 50% | 68% | 23% | 76% | 61% | CN1CCN(CC(=O)Nc2ccc3c(c2)C(=O)c2cc(NC(=O)CN4CCN(C)CC4)ccc2C3=O)CC1 | 37% | 90% | 71% | 86% | 47% | 69% |
| 135% | 40% | 69% | 36% | 72% | – | O=C(CCl)Nc1ccc2c(c1)C(=O)c1cc(NC(=O)CCl)ccc1C2=O | 1% | 58% | 5% | 105% | 88% | 89% |
| – | 48% | – | 30% | 88% | – | O=C(CN1CCCC1)Nc1ccc2c(c1)C(=O)c1cc(NC(=O)CN3CCCC3)ccc1C2=O | 23% | 99% | 52% | 99% | 39% | 60% |
| 51% | 95% | 64% | 85% | 90% | 78% | CCC(=O)Nc1ccc2c(c1)C(=O)c1cc(NC(=O)CC)ccc1C2=O | 35% | 70% | 38% | 77% | 48% | 57% |
| – | 72% | – | 60% | 89% | – | O=C(CN1CCNCC1)Nc1ccc2c(c1)C(=O)c1cc(NC(=O)CN3CCNCC3)ccc1C2=O | 88% | 88% | 85% | 88% | 76% | 85% |
| – | 94% | – | 87% | 94% | – | O=C(CCCl)Nc1ccc2c(c1)C(=O)c1cc(NC(=O)CCCl)ccc1C2=O | 29% | 77% | 44% | 77% | 39% | 65% |

More lines, now with the values behind:

| SMILES | residual activity [2] | residual activity [4] | residual activity [5] | residual activity [6] | residual activity [10] | residual activity [12] | viability at 100 µM [1] | cell viability at 1 µM [3] | viability at 10 µM [7] | viability at 48 h, 1 µM [8] | viability at 48 h, 100 µM [9] | viability at 48 h, 10 µM [11] |
| --- | --- | --- | --- | --- | --- | --- | --- | --- | --- | --- | --- | --- |
| O=C(Nc1ccc2c(c1)C(=O)c1cc(NC(=O)c3ccccc3)ccc1C2=O)c1ccccc1 | 36% | 92% | 72% | 85% | 104% | – | 41% | 71% | 47% | 92% | 97% | 85% |
| CC(C)CNCC(=O)Nc1ccc2c(c1)C(=O)c1cc(NC(=O)CNCC(C)C)ccc1C2=O | 40% | 38% | 44% | 26% | 73% | 83% | 11% | 108% | 39% | 107% | 39% | 37% |
| O=C(Cc1ccccc1)Nc1ccc2c(c1)C(=O)c1cc(NC(=O)Cc3ccccc3)ccc1C2=O | 40% | 91% | 79% | 80% | 97% | 85% | 75% | 106% | 96% | 93% | 86% | 80% |
| CCNCC(=O)Nc1ccc2c(c1)C(=O)c1cc(NC(=O)CNCC)ccc1C2=O | 17% | 35% | 41% | 34% | 60% | 90% | 3% | 52% | 24% | 72% | 37% | 56% |
| CCCCNCC(=O)Nc1ccc2c(c1)C(=O)c1cc(NC(=O)CNCCCC)ccc1C2=O | 80% | 26% | 24% | 20% | 77% | 27% | 15% | 91% | 17% | 103% | 43% | 41% |
| CCCCNCCC(=O)Nc1ccc2c(c1)C(=O)c1cc(NC(=O)CCNCCCC)ccc1C2=O | 111% | 33% | 95% | 22% | 56% | 88% | 14% | 82% | 52% | 80% | 40% | 70% |
| Nc1ccc2c(c1)C(=O)c1cc(N)ccc1C2=O | – | 75% | – | 63% | 87% | – | 65% | 90% | 80% | 95% | 80% | 83% |
| CCCC(=O)Nc1ccc2c(c1)C(=O)c1cc(NC(=O)CCC)ccc1C2=O | – | 83% | – | 83% | 90% | – | 40% | 93% | 59% | 84% | 50% | 51% |
| CCCNCC(=O)Nc1ccc2c(c1)C(=O)c1cc(NC(=O)CNCCC)ccc1C2=O | – | 44% | – | 24% | 73% | – | 14% | 89% | 54% | 96% | 42% | 44% |
| O=C1c2ccc(NC(=O)C3CCCC3)cc2C(=O)c2cc(NC(=O)C3CCCC3)ccc21 | 108% | 87% | 130% | 85% | 83% | 137% | 42% | 91% | 77% | 77% | 58% | 68% |
| O=C(CCCCl)Nc1ccc2c(c1)C(=O)c1cc(NC(=O)CCCCl)ccc1C2=O | 75% | 86% | 42% | 78% | 88% | 13% | 22% | 84% | 40% | 72% | 58% | 62% |
| CC(C)NCC(=O)Nc1ccc2c(c1)C(=O)c1cc(NC(=O)CNC(C)C)ccc1C2=O | 45% | 28% | 55% | 21% | 73% | 79% | 6% | 78% | 26% | 89% | 39% | 41% |
